Assay results published in ChEMBL document CHEMBL5030522, “A Convenient Chemoenzymatic Preparation of Chimeric Macrocyclic Peptide Antibiotics with Potent Activity against Gram-Negative Pathogens” (2021).
Values after ≈ are worked out from the molar mass of the structure shown. Numbered stars: 1 amine (or outer) side, 2 acyl side, 3 side chain; on linkers, the order of the positions; unused ones are H or OH. Bridge positions count the residues as written; N and C are the ends. Square brackets hold non-standard residues; d marks the D form. Peptide text beside a SMILES is read from it. I, II: the chains in the order shown. X1 = NC(=O)[C@H](Cc1cn(CCOCCOCCOCCC(=O)[*:2])nn1)N[*:1]; X2 = NC(=O)[C@H](Cc1cn(CC(=O)[*:2])nn1)N[*:1]; Tle = CC(C)(C)[C@H](N)C(=O)O; dDab = NCC[C@@H](N)C(=O)O; hSer = N[C@@H](CCO)C(=O)O; Dab = NCC[C@H](N)C(=O)O

What was measured:
Format in all cases: functional
Acinetobacter baumannii [1] = test: Antibacterial activity against Acinetobacter baumannii ATCC 17978 assessed as inhibition of bacterial growth after 16 hrs by broth microdilution method
Method in brief: (§1)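 MIC per CLSI broth microdilution. Strains streaked from glycerol stocks on blood agar, 16 h at 37 °C. Single colonies inoculated into cation-adjusted Mueller-Hinton broth (10 mg L–1 Mg2+, 25 mg L–1 Ca2+). Peptides serially diluted in this broth with 0.002% (v/v) final polysorbate-80 in polypropylene plates. Inoculum 5 × 10^5 CFU mL–1. Plates sealed, 16 h at 37 °C, growth scored visually. MIC in μg/mL, triplicates on two separate days.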

Klebsiella pneumoniae [2] = test: Antibacterial activity against Klebsiella pneumoniae producing NDM1 assessed as inhibition of bacterial growth after 16 hrs by broth microdilution method; method in brief: as §1
Acinetobacter baumannii [3] = test: Antibacterial activity against multidrug-resistant Acinetobacter baumannii assessed as inhibition of bacterial growth after 16 hrs by broth microdilution method
Method in brief: (§2)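 CLSI broth microdilution. Strains grown from glycerol stocks on blood agar 16 h at 37 °C; colonies used to inoculate CAMHB containing 10 mg L–1 Mg2+ and 25 mg L–1 Ca2+. Peptides dissolved in CAMHB with 0.002% (v/v) final polysorbate-80, serially diluted in polypropylene plates; inoculum 5 × 10^5 CFU mL–1. Sealed, 16 h at 37 °C, growth scored visually. MIC in μg/mL; three or more measurements on multiple days.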

Escherichia coli [4] = test: Antibacterial activity against Escherichia coli producing MCR2 assessed as inhibition of bacterial growth after 16 hrs by broth microdilution method; method in brief: as §1
Klebsiella pneumoniae [5] = test: Antibacterial activity against Klebsiella pneumoniae ATCC 11228 assessed as inhibition of bacterial growth after 16 hrs by broth microdilution method; method in brief: as §1
Pseudomonas aeruginosa [6] = test: Antibacterial activity against Pseudomonas aeruginosa producing NDM1 assessed as inhibition of bacterial growth after 16 hrs by broth microdilution method; method in brief: as §2
Pseudomonas aeruginosa [7] = test: Antibacterial activity against Pseudomonas aeruginosa M-120 assessed as inhibition of bacterial growth after 16 hrs by broth microdilution method; method in brief: as §1
Acinetobacter baumannii [8] = test: Antibacterial activity against Acinetobacter baumannii ATCC 9955 assessed as inhibition of bacterial growth after 16 hrs by broth microdilution method; method in brief: as §1
Escherichia coli [9] = test: Antibacterial activity against Escherichia coli producing NDM1 assessed as inhibition of bacterial growth after 16 hrs by broth microdilution method; method in brief: as §2
Staphylococcus aureus = test: Antibacterial activity against methicillin resistant Staphylococcus aureus USA300 by measuring MIC after 16 hrs by broth microdilution method; method in brief: as §2
Escherichia coli [10] = test: Antibacterial activity against Escherichia coli producing MCR3 assessed as inhibition of bacterial growth after 16 hrs by broth microdilution method; method in brief: as §1
Escherichia coli [11] = test: Antibacterial activity against Escherichia coli ATCC 35218 assessed as inhibition of bacterial growth after 16 hrs by broth microdilution method; method in brief: as §1
Escherichia coli [12] = test: Antibacterial activity against Escherichia coli producing MCR1 assessed as inhibition of bacterial growth after 16 hrs by broth microdilution method; method in brief: as §1
Acinetobacter baumannii [13] = test: Antibacterial activity against Acinetobacter baumannii NRZ 00687 producing NDM2 assessed as inhibition of bacterial growth after 16 hrs by broth microdilution method; method in brief: as §1
Pseudomonas aeruginosa [14] = test: Antibacterial activity against Pseudomonas aeruginosa ATCC 27853 assessed as inhibition of bacterial growth after 16 hrs by broth microdilution method; method in brief: as §1
Pseudomonas aeruginosa [15] = test: Antibacterial activity against Pseudomonas aeruginosa NRZ 08418 producing NDM1 assessed as inhibition of bacterial growth after 16 hrs by broth microdilution method; method in brief: as §1

Row | SMILES | MIC (Acinetobacter baumannii [1]) [µg/mL] | MIC (Klebsiella pneumoniae [2]) [µg/mL] | MIC (Acinetobacter baumannii [3]) [µg/mL] | MIC (Escherichia coli [4]) [µg/mL] | MIC (Klebsiella pneumoniae [5]) [µg/mL] | MIC (Pseudomonas aeruginosa [6]) [µg/mL] | MIC (Pseudomonas aeruginosa [7]) [µg/mL] | MIC (Acinetobacter baumannii [8]) [µg/mL] | MIC (Escherichia coli [9]) [µg/mL] | MIC (Staphylococcus aureus) [µg/mL] | MIC (Escherichia coli [10]) [µg/mL] | MIC (Escherichia coli [11]) [µg/mL] | MIC (Escherichia coli [12]) [µg/mL] | MIC (Acinetobacter baumannii [13]) [µg/mL] | MIC (Pseudomonas aeruginosa [14]) [µg/mL] | MIC (Pseudomonas aeruginosa [15]) [µg/mL]
1 | CC(C)C[C@@H]1NC(=O)[C@@H](Cc2ccccc2)NC(=O)[C@H](CCN)NC(=O)[C@@H](NC(=O)[C@H](CCN)NC(=O)[C@@H](NC(=O)[C@H](CCN)NC(=O)CC[C@@H]2NC(=O)[C@H](CCN)NC(=O)[C@H](Cc3ccc(O)cc3)NC(=O)[C@H]([C@@H](C)O)NC(=O)[C@H](C(C)C)NC(=O)[C@@H]3CCCN3C(=O)[C@@H](C)NC(=O)[C@H](CO)NC(=O)[C@H](C)NC(=O)[C@H](C(C)(C)C)NC(=O)[C@H](CCO)NC(=O)[C@H](Cc3c[nH]c4ccccc34)NC(=O)[C@H](CCO)NC(=O)[C@@H](CCN)NC2=O)[C@@H](C)O)CCNC(=O)[C@H]([C@@H](C)O)NC(=O)[C@H](CCN)NC(=O)[C@H](CCN)NC1=O (I: cyclo([dDab][hSer]W[hSer][Tle]AS[dA]PVTY[Dab]E) / II: [Dab]T[Dab][Dab][Dab][dF]L[Dab][Dab]T; amide I:14-II:N; lactam II:4-II:C) | 0.4 (≈ 0.156 µM) | 0.4 (≈ 0.156 µM) | 0.4 (≈ 0.156 µM) | 0.4 (≈ 0.156 µM) | 0.2 (≈ 0.0779 µM) | 0.8 (≈ 0.312 µM) | 1.6 (≈ 0.624 µM) | 0.2 (≈ 0.0779 µM) | 0.1 (≈ 0.039 µM) | > 6.4 | 0.4 (≈ 0.156 µM) |  |  |  |  | 
2 | CC(C)C[C@@H]1NC(=O)[C@@H](CC(C)C)NC(=O)[C@H](CCN)NC(=O)[C@@H](NC(=O)[C@H](CCN)NC(=O)[C@@H](NC(=O)CCOCCOCCOCCn2cc(C[C@H](NC(=O)CC[C@@H]3NC(=O)[C@H](CCN)NC(=O)[C@H](Cc4ccc(O)cc4)NC(=O)[C@H]([C@@H](C)O)NC(=O)[C@H](C(C)C)NC(=O)[C@@H]4CCCN4C(=O)[C@@H](C)NC(=O)[C@H](CO)NC(=O)[C@H](C)NC(=O)[C@H](C(C)(C)C)NC(=O)[C@H](CCO)NC(=O)[C@H](Cc4c[nH]c5ccccc45)NC(=O)[C@H](CCO)NC(=O)[C@@H](CCN)NC3=O)C(N)=O)nn2)[C@@H](C)O)CCNC(=O)[C@H]([C@@H](C)O)NC(=O)[C@H](CCN)NC(=O)[C@H](CCN)NC1=O (I: cyclo([dDab][hSer]W[hSer][Tle]AS[dA]PVTY[Dab]E) / II: T[Dab][Dab][Dab][dL]L[Dab][Dab]T; linker I:14-II:N via X1; lactam II:3-II:C) |  |  | 4 (≈ 1.44 µM) | 16 (≈ 5.77 µM) | 8 (≈ 2.88 µM) | 4 (≈ 1.44 µM) | 8 (≈ 2.88 µM) | 8 (≈ 2.88 µM) |  | > 64 |  | 2 (≈ 0.721 µM) | 16 (≈ 5.77 µM) | 2 (≈ 0.721 µM) | 4 (≈ 1.44 µM) | 
3 | CC(C)[C@@H]1NC(=O)[C@@H]2CCCN2C(=O)[C@@H](C)NC(=O)[C@H](CO)NC(=O)[C@H](C)NC(=O)[C@H](C(C)(C)C)NC(=O)[C@H](CCO)NC(=O)[C@H](Cc2c[nH]c3ccccc23)NC(=O)[C@H](CCO)NC(=O)[C@@H](CCN)NC(=O)[C@H](CCC(N)=O)NC(=O)[C@H](CCN)NC(=O)[C@H](Cc2ccc(O)cc2)NC(=O)[C@H]([C@@H](C)O)NC1=O (cyclo([dDab][hSer]W[hSer][Tle]AS[dA]PVTY[Dab]Q)) |  |  |  |  |  |  |  |  |  | > 64 |  |  |  |  |  | 
4 | CC(C)C[C@@H]1NC(=O)[C@@H](CC(C)C)NC(=O)[C@H](CCN)NC(=O)[C@@H](NC(=O)Cn2cc(C[C@H](NC(=O)CC[C@@H]3NC(=O)[C@H](CCN)NC(=O)[C@H](Cc4ccc(O)cc4)NC(=O)[C@H]([C@@H](C)O)NC(=O)[C@H](C(C)C)NC(=O)[C@@H]4CCCN4C(=O)[C@@H](C)NC(=O)[C@H](CO)NC(=O)[C@H](C)NC(=O)[C@H](C(C)(C)C)NC(=O)[C@H](CCO)NC(=O)[C@H](Cc4c[nH]c5ccccc45)NC(=O)[C@H](CCO)NC(=O)[C@@H](CCN)NC3=O)C(N)=O)nn2)CCNC(=O)[C@H]([C@@H](C)O)NC(=O)[C@H](CCN)NC(=O)[C@H](CCN)NC1=O (I: cyclo([dDab][hSer]W[hSer][Tle]AS[dA]PVTY[Dab]E) / II: [Dab][Dab][dL]L[Dab][Dab]T; linker I:14-II:N via X2; lactam II:1-II:C) |  |  | 32 (≈ 13.2 µM) | 32 (≈ 13.2 µM) | 16 (≈ 6.6 µM) | 32 (≈ 13.2 µM) | 64 (≈ 26.4 µM) | 64 (≈ 26.4 µM) |  | > 64 | 64 (≈ 26.4 µM) |  |  | 64 (≈ 26.4 µM) | 64 (≈ 26.4 µM) | 64 (≈ 26.4 µM)
